Data on 6 compounds can be found in ChEMBL document CHEMBL1147694, “Synthesis and biological activity of conjugates between paclitaxel and the cell delivery vector penetratin” (Bioorg Med Chem Lett, 2006).

Data set [1] has as its system MCF7. The experiment in a line: Antiproliferative activity against human MCF7 cell line by MTT assay after 72 hrs. Format: functional, cell-based. The procedure, abridged:
(§1)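 Human tumour cells, MCF7 (breast) and A549 (lung), were exposed to test compounds for 72 h, and growth was read by MTT assay. IC50 is the concentration giving 50% growth inhibition, taken as the mean of three independent experiments.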

In data set [2] the test system is A549. The experiment in a line: Antiproliferative activity against human A549 cell line by MTT assay after 72 hrs. In kind it is functional, cell-based. A digest of the protocol:
as §1

Data set [3] has as its system MCF7. The experiment in a line: Antiproliferative activity against human MCF7 cell line by MTT assay after 1 hr. Format: functional, cell-based. Particulars: MCF7, 1 h. A digest of the protocol: (§2)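 Cells were exposed to the conjugates for a short 1 h period, and viability was then quantified by MTT assay.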
Background: Tetrazolium assays rely on reduction of a dye to a coloured formazan, in cell work by metabolically active cells.

For data set [4], the system named is A549. The data set is described as follows: Antiproliferative activity against human A549 cell line by MTT assay after 1 hr. In kind it is functional, cell-based. The settings on record: A549, 1 h. The procedure, abridged: as §2
Data set [5] can be described thus: Aqueous solubility of the compound. In kind it is physicochemical.
A short description of data set [6]: Half life in tissue culture medium. In kind it is ADME. The procedure, abridged:
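Compounds were dissolved in DMEM with 10% foetal calf serum at 1 to 40 (concentration range) and incubated at 37 °C. Aliquots were withdrawn over time and analysed by RP-HPLC and mass spectrometry to give half-life. Analytical RP-HPLC used a MeCN gradient in water with 0.1% TFA over 20 min at 25 °C.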

[7] abbreviates: Homo sapiens, MCF7, 72 h, read-out: IC50.
The mark [8] stands for this setting: Homo sapiens, A549, 72 h, read-out: IC50.

`CSCC[C@H](NC(=O)[C@H](CCCN=C(N)N)NC(=O)[C@H](CCCN=C(N)N)NC(=O)CC(N)CSC1CC(=O)N(CCC(=O)O[C@@H](C(=O)O[C@@H]2C(C)=CC3[C@@H](OC(C)=O)C(=O)[C@@]4(C)[C@H]([C@H](OC(=O)c5ccccc5)[C@@]2(O)C3(C)C)[C@]2(OC(C)=O)CO[C@@H]2C[C@@H]4O)[C@@H](NC(=O)c2ccccc2)c2ccccc2)C1=O)C(=O)N[C@@H](CCCCN)C(=O)N[C@@H](Cc1c[nH]c2ccccc12)C(=O)N[C@@H](CCCCN)C(=O)N[C@@H](CCCCN)C(N)=O` (stereo partly specified): the IC50 in data set [1] (setting [7]) was less than 15 nM; in data set [2] (setting [8]) it was less than 15 nM; in data set [3], 325 nM; in data set [4], 43 nM. The compound also gave a solubility in data set [5] of more than 10000 µg/mL. In data set [6], this compound came in with a half-life of more than 8 h.

With `CC[C@H](C)[C@H](NC(=O)[C@H](CCCCN)NC(=O)[C@@H](NC(=O)[C@H](CCC(N)=O)NC(=O)[C@@H](N)CCCNC(=N)N)[C@@H](C)CC)C(=O)N[C@@H](Cc1c[nH]c2ccccc12)C(=O)N[C@@H](Cc1ccccc1)C(=O)N[C@@H](CCC(N)=O)C(=O)N[C@@H](CC(N)=O)C(=O)N[C@@H](CCCNC(=N)N)C(=O)N[C@@H](CCCNC(=N)N)C(=O)N[C@@H](CCSC)C(=O)N[C@@H](CCCCN)C(=O)N[C@@H](Cc1c[nH]c2ccccc12)C(=O)N[C@@H](CCCCN)C(=O)N[C@@H](CCCCN)C(N)=O` [PENETRATIN], the IC50 result in data set [1] (mcf7) and in data set [2] (a549) was “Not Active” each time.

Consider `CC[C@H](C)[C@H](NC(=O)[C@H](CCCCN)NC(=O)[C@@H](NC(=O)[C@H](CCC(N)=O)NC(=O)[C@H](CCCN=C(N)N)NC(=O)CC(N)CSC1CC(=O)N(CCC(=O)O[C@@H](C(=O)O[C@@H]2C(C)=CC3[C@@H](OC(C)=O)C(=O)[C@@]4(C)[C@H]([C@H](OC(=O)c5ccccc5)[C@@]2(O)C3(C)C)[C@]2(OC(C)=O)CO[C@@H]2C[C@@H]4O)[C@@H](NC(=O)c2ccccc2)c2ccccc2)C1=O)[C@@H](C)CC)C(=O)N[C@@H](Cc1c[nH]c2ccccc12)C(=O)N[C@@H](Cc1ccccc1)C(=O)N[C@@H](CCC(N)=O)C(=O)N[C@@H](CC(N)=O)C(=O)N[C@@H](CCCN=C(N)N)C(=O)N[C@@H](CCCN=C(N)N)C(=O)N[C@@H](CCSC)C(=O)N[C@@H](CCCCN)C(=O)N[C@@H](Cc1c[nH]c2ccccc12)C(=O)N[C@@H](CCCCN)C(=O)N[C@@H](CCCCN)C(=O)O` (stereo partly specified), for which the 50% inhibitory concentration (IC50) in data set [2] (setting [8]) was determined as 270 nM.

Take `CC(=O)O[C@H]1C(=O)[C@@]2(C)[C@H]([C@H](OC(=O)c3ccccc3)[C@]3(O)C[C@H](OC(=O)[C@H](O)[C@@H](NC(=O)c4ccccc4)c4ccccc4)C(C)=C1C3(C)C)[C@]1(OC(C)=O)CO[C@@H]1C[C@@H]2O` [PACLITAXEL]: the IC50 in data set [1] (setting [7]) is less than 15 nM; in data set [2] (setting [8]) it was less than 15 nM; in data set [3] it was 43 nM; in data set [4], 28 nM. This compound displayed a solubility in data set [5] of less than 10 µg/mL.

In the case of `CC[C@H](C)[C@H](NC(=O)[C@H](CCCCN)NC(=O)[C@@H](NC(=O)[C@H](CCC(N)=O)NC(=O)[C@H](CCCN=C(N)N)NC(=O)CC(N)CSC1CC(=O)N(CCC(=O)O[C@@H](C(=O)O[C@@H]2C(C)=CC3[C@@H](OC(C)=O)C(=O)[C@@]4(C)[C@H]([C@H](OC(=O)c5ccccc5)[C@@]2(O)C3(C)C)[C@]2(OC(C)=O)CO[C@@H]2C[C@@H]4O)[C@@H](NC(=O)c2ccccc2)c2ccccc2)C1=O)[C@@H](C)CC)C(=O)N[C@@H](Cc1c[nH]c2ccccc12)C(=O)N[C@@H](Cc1ccccc1)C(=O)N[C@@H](CCC(N)=O)C(=O)N[C@@H](CC(N)=O)C(=O)N[C@@H](CCCN=C(N)N)C(=O)N[C@@H](CCCN=C(N)N)C(=O)N[C@@H](CCSC)C(=O)N[C@@H](CCCCN)C(=O)N[C@@H](Cc1c[nH]c2ccccc12)C(=O)N[C@@H](CCCCN)C(=O)N[C@@H](CCCCN)C(N)=O` (stereo partly specified), the IC50 in data set [1] (setting [7]) is less than 17 nM; in data set [2] (setting [8]), less than 15 nM; in data set [3] it was 202 nM; in data set [4], 618 nM. Further, the half-life in data set [6] is more than 8 h.

Turning to H-RRMKWKK-NH2, the IC50 result in data set [1] (mcf7) and in data set [2] (a549) was “Not Active” each time.

In general, IC50 refers to the concentration needed to halve the response being measured. In general, solubility refers to the concentration that dissolves in the medium under given conditions. A low value points to a poorly soluble substance. By half-life is commonly meant the time needed for the level to fall by half in the phase considered.
